Published values gathered from unrelated publications.
Each line is one published result; the experiments were not run side by side.
Cell line: HCT-116
Read-out: cell growth or viability

O=C(NC(=S)NCCCNC(=S)NC(=O)c1ccc2ccccc2c1)c1ccc2ccccc2c1
IC50 (48 h): 1.23 µM

COc1cc(OC)c(/C=C/S(=O)(=O)Nc2ccc(OC)c(N)c2)c(OC)c1
IC50 (trypan blue; 96 h): 0.004 µM

NC(=O)NOCCCCCCCCCCCC[P+](c1ccccc1)(c1ccccc1)c1ccccc1
IC50 (imaging): 1.8 µM

CSc1nc(NC(=S)NCCc2ccccc2)n(-c2ccc(C(=O)O)cc2)n1
IC50 (MTT): 45.8 µM

COc1c(C)cnc(COc2ccc(NC(=O)Nc3ccc(Cl)cc3)cc2)c1C
IC50 (MTT; 72 h): 19.3 µM

COc1ccc2oc(=O)cc(CCl)c2c1
IC50 (MTT; 36 h): > 20 µM

O=C(Nc1nnc(-c2cc3ccccc3[nH]2)s1)c1cc2c([nH]c3ccccc32)c(-c2ccc(Cl)cc2)n1
IC50 (MTT; 72 h): 5.98 µM

COCCCOC(=O)[C@]1(C)CC[C@]2(C)CC[C@]3(C)C4=CC=C5C(=CC(=O)C(O)=C5C)[C@]4(C)CC[C@@]3(C)[C@@H]2C1
IC50 (MTT; 48 h): 0.49 µM

COc1cc(CNC(=O)CCCC/C=C/C(C)C)ccc1O
IC50 (SRB): 40.2 µM

COc1cc(-c2nc(C(=O)Nc3nnc(-c4cc5ccccc5n4C)s3)cc3c2[nH]c2ccccc23)cc(OC)c1OC
IC50 (MTT; 72 h): 6.11 µM

O=C(/N=C1\SCC(=O)N1C1CCCCC1)c1ccc2ccccc2c1
IC50 (48 h): 9.12 µM

Cc1c(OCC(F)(F)F)ccnc1COc1ccc(NC(=O)Nc2ccc(F)cc2)cc1
IC50 (MTT; 72 h): 6.35 µM

Cc1c(O)ccc2ccc(=O)oc12
IC50 (MTT; 36 h): > 20 µM

COc1c(C)cnc(COc2ccc(NC(=O)Nc3cc(F)cc(F)c3)cc2)c1C
IC50 (MTT; 72 h): 10.8 µM

CSc1nc(/N=C/c2ccc(O)cc2)n(-c2ccc(C(=O)O)cc2)n1
IC50 (MTT): 68.1 µM

CCC[C@H](Nc1nc(-c2ccc(NC(=O)NCC)c(OC)c2)ncc1C)c1cccnc1
IC50 (fluorescence; 72 h): 0.0477 µM

Cc1c(OCC(F)(F)F)ccnc1COc1ccc(NC(=O)Nc2ccc(Cl)cc2)cc1
IC50 (MTT; 72 h): 3.9 µM

O=C(Nc1nnc(-c2cc3ccccc3[nH]2)s1)c1cc2c([nH]c3ccccc32)c(-c2ccc(F)cc2)n1
IC50 (MTT; 72 h): 6.22 µM

CC(=O)Oc1ccc2c(CSC(C)=O)cc(=O)oc2c1
IC50 (MTT; 36 h): > 20 µM

Nc1nc(Oc2ccccc2)nn1-c1ccc(C(=O)O)cc1
IC50 (MTT): 61.2 µM

CC1=C(O)C(=O)C=C2C1=CC=C1[C@@]2(C)CC[C@@]2(C)[C@@H]3C[C@](C)(C(=O)OCCCOc4ccccc4)CC[C@]3(C)CC[C@]12C
IC50 (MTT; 48 h): 1.34 µM

CCOC(=O)/C=C1\S/C(=N\C(=O)c2ccc3ccccc3c2)N(C2CCCCC2)C1=O
IC50 (48 h): 11.4 µM

Cc1c(NC(=O)c2ccc(C(C)(C)C)cc2)cccc1-c1cn(C)c(=O)c(Nc2ccc(C(=O)N3CCOCC3)cc2)n1
IC50: > 10 µM

COc1cccc2c1C(=O)c1c(O)c3c(c(O)c1C2=O)C[C@@](O)(C(=O)CO)C[C@@H]3O[C@H]1C[C@H](N)[C@H](O)[C@H](C)O1
IC50 (SRB): 57.8 µM

O=C(NC(=S)NCc1ccc(CNC(=S)NC(=O)c2ccc3ccccc3c2)cc1)c1ccc2ccccc2c1
IC50 (48 h): 1.35 µM

COc1c(C)cnc(COc2ccc(NC(=O)Nc3cccc(C(F)(F)F)c3)cc2)c1C
IC50 (MTT; 72 h): 12.5 µM

CC1=C(O)C(=O)C=C2C1=CC=C1[C@@]2(C)CC[C@@]2(C)[C@@H]3C[C@](C)(C(=O)OCCCn4ccc5ccccc54)CC[C@]3(C)CC[C@]12C
IC50 (MTT; 48 h): 2.75 µM

CSc1nc(/N=C/c2cc([N+](=O)[O-])ccc2O)n(-c2ccc(C(=O)O)cc2)n1
IC50 (MTT): 60.3 µM

CCn1c(-c2nnc(NC(=O)c3cc4c([nH]c5ccccc54)c(-c4ccc(C)cc4)n3)s2)cc2ccccc21
IC50 (MTT; 72 h): 15.1 µM

CC(=O)c1ccc(-c2cccc(NC(=O)CCc3cccc4c3B(O)OC4)c2)cc1
IC50 (ATP luminescence; 72 h): 0.28 µM

O=c1cc(CCl)c2ccc(O)cc2o1
IC50 (MTT; 36 h): 8.47 µM

O=c1c(O)c(-c2ccc(O)c(O)c2)oc2cc(O)cc(O)c12
IC50 (WST-1; 48 h): 9.1 µM

CC[C@H](C)C(=O)O[C@H]1C[C@H](O)C=C2C=C[C@H](C)[C@H](CC[C@@H](O)C[C@@H](O)CC(=O)O)[C@H]21
IC50 (SRB; 72 h): 1.57 µg/mL

COc1ccnc(COc2ccc(NC(=O)Nc3ccc(F)cc3)cc2)c1OC
IC50 (MTT; 72 h): 22.3 µM

O=C(Nc1nnnn1C1CCCCC1)c1ccc2ccccc2c1
IC50 (48 h): 3.06 µM

COc1ccc(Nc2nc(-n3nc(C)cc3C)nc(-n3nc(C)cc3C)n2)cc1
IC50 (MTT; 72 h): 3.66 µM

CC(=O)SCc1cc(=O)oc2cc(O)ccc12
IC50 (MTT; 36 h): > 20 µM

COc1cc([C@@H]2c3cc4c(cc3[C@@H](O[C@@H]3O[C@@H]5CO[C@@H](C)O[C@H]5[C@H](O)[C@H]3O)[C@H]3COC(=O)[C@H]23)OCO4)cc(OC)c1O
IC50 (MTS; 48 h): 23.3 µM

CCCCCCCCCCONC(N)=O
IC50 (imaging): > 600 µM

CC1CCC(OCn2c[n+](Cc3ccccc3)c3ccccc32)CC1 (centres unmarked)
IC50 (MTT; 72 h): 21.9 µM

O=C(NC(=S)Nc1ccc([N+](=O)[O-])cc1)c1ccc2ccccc2c1
IC50 (48 h): 6.09 µM

CC1=C(O)C(=O)C=C2C1=CC=C1[C@@]2(C)CC[C@@]2(C)[C@@H]3C[C@](C)(C(=O)OCCCCCCCO)CC[C@]3(C)CC[C@]12C
IC50 (MTT; 48 h): 0.93 µM

COCCCOc1ccnc(COc2ccc(NC(=O)Nc3ccc(F)cc3)cc2)c1C
IC50 (MTT; 72 h): 6.44 µM

Nc1ncnc2c1ncn2[C@@H]1O[C@H](CO)[C@@H](O)[C@H]1O
IC50 (WST-1; 48 h): 41.8 µM

CSc1nc(N)n(-c2ccc(C(=O)O)cc2)n1
IC50 (MTT): 61 µM

O=c1c(O)c(-c2ccc(O)cc2)oc2cc(O)cc(O)c12
IC50 (WST-1; 48 h): 44.7 µM

COc1ccnc(COc2ccc(NC(=O)Nc3ccc(Cl)c(C(F)(F)F)c3)cc2)c1OC
IC50 (MTT; 72 h): 18.1 µM
